Measurements reported in ChEMBL document CHEMBL2029214, “Radiosynthesis and evaluation of an (18)F-labeled positron emission tomography (PET) radioligand for brain histamine subtype-3 receptors based on a nonimidazole 2-aminoethylbenzofuran chemotype” (J Med Chem, 2012).

Legend:
[1] = target: 5-hydroxytryptamine receptor 1D (Homo sapiens, UniProt P28221); assay: Binding affinity to human recombinant 5HT1D receptor
In short: (§1)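 Ki values were taken from in vitro competitive binding assays against each human recombinant receptor.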

Histamine H1 receptor = Histamine H1 receptor (Homo sapiens, UniProt P35367); assay: Binding affinity to human recombinant H1 receptor
[2] = target: 5-hydroxytryptamine receptor 1E (Homo sapiens, UniProt P28566); assay: Binding affinity to human recombinant 5HT1E receptor
[3] = target: Sodium-dependent serotonin transporter (Homo sapiens, UniProt P31645); assay: Binding affinity to human recombinant SERT
[4] = target: Beta-1 adrenergic receptor (Homo sapiens, UniProt P08588); assay: Binding affinity to human recombinant beta1 adrenergic receptor
Histamine H4 receptor = Histamine H4 receptor (Homo sapiens, UniProt Q9H3N8); assay: Binding affinity to human recombinant H4 receptor
[5] = target: Muscarinic acetylcholine receptor M5 (Homo sapiens, UniProt P08912); assay: Binding affinity to human recombinant M5 receptor; in short: as §1
[6] = target: 5-hydroxytryptamine receptor 2A (Homo sapiens, UniProt P28223); assay: Binding affinity to human recombinant 5HT2A receptor; in short: as §1
[7] = target: 5-hydroxytryptamine receptor 2B (Homo sapiens, UniProt P41595); assay: Binding affinity to human recombinant 5HT2B receptor
[8] = target: 5-hydroxytryptamine receptor 1B (Homo sapiens, UniProt P28222); assay: Binding affinity to human recombinant 5HT1B receptor
[9] = target: 5-hydroxytryptamine receptor 2C (Homo sapiens, UniProt P28335); assay: Binding affinity to human recombinant 5HT2C receptor
[10] = target: Sigma non-opioid intracellular receptor 1 (Homo sapiens, UniProt Q99720); assay: Binding affinity to human recombinant sigma1 receptor
Chain of Sigma non-opioid intracellular receptor 1 (Q99720 whole entry): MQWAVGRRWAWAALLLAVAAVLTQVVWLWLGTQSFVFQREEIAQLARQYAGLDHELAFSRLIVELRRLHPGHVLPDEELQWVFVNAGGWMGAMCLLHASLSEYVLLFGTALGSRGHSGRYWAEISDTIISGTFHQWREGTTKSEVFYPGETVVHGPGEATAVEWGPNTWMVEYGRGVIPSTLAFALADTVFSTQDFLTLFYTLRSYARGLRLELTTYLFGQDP

[11] = target: Alpha-2B adrenergic receptor (Homo sapiens, UniProt P18089); assay: Binding affinity to human recombinant alpha2B adrenergic receptor
Chain of Alpha-2B adrenergic receptor (P18089 whole entry): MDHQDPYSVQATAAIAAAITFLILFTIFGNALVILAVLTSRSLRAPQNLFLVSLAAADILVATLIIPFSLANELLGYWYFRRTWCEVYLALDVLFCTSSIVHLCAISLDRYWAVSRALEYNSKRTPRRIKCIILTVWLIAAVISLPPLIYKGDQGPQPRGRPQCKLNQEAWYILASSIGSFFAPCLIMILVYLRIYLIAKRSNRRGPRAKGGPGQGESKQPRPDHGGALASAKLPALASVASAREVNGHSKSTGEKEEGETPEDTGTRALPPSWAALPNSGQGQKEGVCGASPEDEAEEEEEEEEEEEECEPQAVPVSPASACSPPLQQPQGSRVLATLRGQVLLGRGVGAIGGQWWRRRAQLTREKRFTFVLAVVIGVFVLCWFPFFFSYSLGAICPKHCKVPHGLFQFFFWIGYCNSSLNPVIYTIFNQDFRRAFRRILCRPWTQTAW

[12] = target: Muscarinic acetylcholine receptor M4 (Homo sapiens, UniProt P08173); assay: Binding affinity to human recombinant M4 receptor
Chain of Muscarinic acetylcholine receptor M4 (P08173 whole entry): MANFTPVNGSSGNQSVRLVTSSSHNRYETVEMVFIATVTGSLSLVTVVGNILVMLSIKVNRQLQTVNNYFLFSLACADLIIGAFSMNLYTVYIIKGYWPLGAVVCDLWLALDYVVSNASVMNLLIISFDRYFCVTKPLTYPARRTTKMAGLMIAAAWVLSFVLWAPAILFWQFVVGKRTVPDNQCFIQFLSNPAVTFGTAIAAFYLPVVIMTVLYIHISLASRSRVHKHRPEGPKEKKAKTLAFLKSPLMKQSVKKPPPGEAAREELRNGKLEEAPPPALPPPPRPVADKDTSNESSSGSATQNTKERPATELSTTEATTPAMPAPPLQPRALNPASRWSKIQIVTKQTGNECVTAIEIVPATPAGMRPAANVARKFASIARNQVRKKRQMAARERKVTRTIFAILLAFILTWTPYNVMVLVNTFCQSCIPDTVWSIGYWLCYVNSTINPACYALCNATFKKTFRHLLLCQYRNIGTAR

[13] = target: Muscarinic acetylcholine receptor M3 (Homo sapiens, UniProt P20309); assay: Binding affinity to human recombinant M3 receptor
Chain of Muscarinic acetylcholine receptor M3 (P20309 whole entry): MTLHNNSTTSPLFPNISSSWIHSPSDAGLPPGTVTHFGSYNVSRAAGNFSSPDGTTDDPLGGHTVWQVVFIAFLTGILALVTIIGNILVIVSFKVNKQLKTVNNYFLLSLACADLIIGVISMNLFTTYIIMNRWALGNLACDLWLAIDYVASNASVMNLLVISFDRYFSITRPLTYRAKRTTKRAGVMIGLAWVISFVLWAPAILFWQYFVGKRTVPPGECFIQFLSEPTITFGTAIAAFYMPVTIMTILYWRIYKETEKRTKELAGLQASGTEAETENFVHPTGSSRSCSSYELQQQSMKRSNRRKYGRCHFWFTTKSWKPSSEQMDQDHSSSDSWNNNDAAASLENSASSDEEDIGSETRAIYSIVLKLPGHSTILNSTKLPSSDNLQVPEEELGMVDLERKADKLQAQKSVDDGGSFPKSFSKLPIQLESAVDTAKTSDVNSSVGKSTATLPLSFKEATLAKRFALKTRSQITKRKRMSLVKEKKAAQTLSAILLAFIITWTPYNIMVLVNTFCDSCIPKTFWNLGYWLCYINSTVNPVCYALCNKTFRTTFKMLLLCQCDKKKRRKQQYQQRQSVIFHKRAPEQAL

[14] = target: Sodium-dependent dopamine transporter (Homo sapiens, UniProt Q01959); assay: Binding affinity to human recombinant DAT
Chain of Sodium-dependent dopamine transporter (Q01959 whole entry): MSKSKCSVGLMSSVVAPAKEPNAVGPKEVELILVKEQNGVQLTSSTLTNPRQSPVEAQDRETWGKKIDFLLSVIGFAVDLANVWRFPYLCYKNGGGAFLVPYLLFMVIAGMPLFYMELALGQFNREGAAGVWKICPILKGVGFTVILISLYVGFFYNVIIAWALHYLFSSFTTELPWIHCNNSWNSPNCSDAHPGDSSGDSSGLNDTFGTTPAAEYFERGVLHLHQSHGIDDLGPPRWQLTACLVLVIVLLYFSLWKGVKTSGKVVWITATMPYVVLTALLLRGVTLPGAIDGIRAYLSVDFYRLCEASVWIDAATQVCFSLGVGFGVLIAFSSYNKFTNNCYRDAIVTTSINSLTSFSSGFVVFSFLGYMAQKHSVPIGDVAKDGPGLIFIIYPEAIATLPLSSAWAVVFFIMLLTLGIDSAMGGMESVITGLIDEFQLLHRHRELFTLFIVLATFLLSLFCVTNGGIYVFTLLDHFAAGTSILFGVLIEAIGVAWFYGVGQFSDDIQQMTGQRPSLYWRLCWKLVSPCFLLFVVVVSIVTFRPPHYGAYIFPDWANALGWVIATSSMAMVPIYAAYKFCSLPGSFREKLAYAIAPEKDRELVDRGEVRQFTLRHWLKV

[15] = target: Beta-3 adrenergic receptor (Homo sapiens, UniProt P13945); assay: Binding affinity to human recombinant beta3 adrenergic receptor
[16] = target: Alpha-1D adrenergic receptor (Homo sapiens, UniProt P25100); assay: Binding affinity to human recombinant alpha1D adrenergic receptor
[17] = target: Alpha-1A adrenergic receptor (Homo sapiens, UniProt P35348); assay: Binding affinity to human recombinant alpha1A adrenergic receptor
[18] = target: Muscarinic acetylcholine receptor M1 (Homo sapiens, UniProt P11229); assay: Binding affinity to human recombinant M1 receptor
D(2) dopamine receptor = D(2) dopamine receptor (Homo sapiens, UniProt P14416); assay: Binding affinity to human recombinant Dopamine D2 receptor
[19] = target: 5-hydroxytryptamine receptor 1A (Homo sapiens, UniProt P08908); assay: Binding affinity to human recombinant 5HT1A receptor
Chain of 5-hydroxytryptamine receptor 1A (P08908 whole entry): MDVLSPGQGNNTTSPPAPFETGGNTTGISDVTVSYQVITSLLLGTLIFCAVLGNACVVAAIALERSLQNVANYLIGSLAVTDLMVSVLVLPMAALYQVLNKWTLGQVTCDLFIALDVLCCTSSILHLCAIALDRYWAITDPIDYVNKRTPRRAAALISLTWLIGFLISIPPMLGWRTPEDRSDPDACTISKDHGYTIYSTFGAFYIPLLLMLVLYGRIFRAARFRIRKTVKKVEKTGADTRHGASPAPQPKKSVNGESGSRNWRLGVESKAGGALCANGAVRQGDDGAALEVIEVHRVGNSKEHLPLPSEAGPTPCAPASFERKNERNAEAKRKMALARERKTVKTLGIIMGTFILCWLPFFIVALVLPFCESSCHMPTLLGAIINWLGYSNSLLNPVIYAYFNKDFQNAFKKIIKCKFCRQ

[20] = target: Muscarinic acetylcholine receptor M2 (Homo sapiens, UniProt P08172); assay: Binding affinity to human recombinant M2 receptor
D(3) dopamine receptor = D(3) dopamine receptor (Homo sapiens, UniProt P35462); assay: Binding affinity to human recombinant Dopamine D3 receptor
[21] = target: 5-hydroxytryptamine receptor 6 (Homo sapiens, UniProt P50406); assay: Binding affinity to human recombinant 5HT6 receptor
D(1A) dopamine receptor = D(1A) dopamine receptor (Homo sapiens, UniProt P21728); assay: Binding affinity to human recombinant Dopamine D1 receptor
[22] = target: Alpha-2C adrenergic receptor (Homo sapiens, UniProt P18825); assay: Binding affinity to human recombinant alpha2C adrenergic receptor
Chain of Alpha-2C adrenergic receptor (P18825 whole entry): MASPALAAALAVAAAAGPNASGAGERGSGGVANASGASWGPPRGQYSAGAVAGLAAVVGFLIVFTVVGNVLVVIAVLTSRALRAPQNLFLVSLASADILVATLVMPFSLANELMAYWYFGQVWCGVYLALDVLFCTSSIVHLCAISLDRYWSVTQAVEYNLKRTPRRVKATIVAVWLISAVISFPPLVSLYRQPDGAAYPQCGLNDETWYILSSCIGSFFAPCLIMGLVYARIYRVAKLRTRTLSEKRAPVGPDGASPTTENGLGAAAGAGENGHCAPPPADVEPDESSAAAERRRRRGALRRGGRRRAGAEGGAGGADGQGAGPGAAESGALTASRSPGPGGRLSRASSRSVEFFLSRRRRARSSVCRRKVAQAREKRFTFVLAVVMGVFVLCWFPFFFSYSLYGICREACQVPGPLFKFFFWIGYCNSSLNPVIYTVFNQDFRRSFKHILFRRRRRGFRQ

[23] = target: Alpha-1B adrenergic receptor (Homo sapiens, UniProt P35368); assay: Binding affinity to human recombinant alpha1B adrenergic receptor
[24] = target: 5-hydroxytryptamine receptor 3A (Homo sapiens, UniProt P46098); assay: Binding affinity to human recombinant 5HT3 receptor
[25] = target: Sodium-dependent noradrenaline transporter (Homo sapiens, UniProt P23975); assay: Binding affinity to human recombinant NET
D(4) dopamine receptor = D(4) dopamine receptor (Homo sapiens, UniProt P21917); assay: Binding affinity to human recombinant Dopamine D4 receptor
Chain of D(4) dopamine receptor (P21917 whole entry): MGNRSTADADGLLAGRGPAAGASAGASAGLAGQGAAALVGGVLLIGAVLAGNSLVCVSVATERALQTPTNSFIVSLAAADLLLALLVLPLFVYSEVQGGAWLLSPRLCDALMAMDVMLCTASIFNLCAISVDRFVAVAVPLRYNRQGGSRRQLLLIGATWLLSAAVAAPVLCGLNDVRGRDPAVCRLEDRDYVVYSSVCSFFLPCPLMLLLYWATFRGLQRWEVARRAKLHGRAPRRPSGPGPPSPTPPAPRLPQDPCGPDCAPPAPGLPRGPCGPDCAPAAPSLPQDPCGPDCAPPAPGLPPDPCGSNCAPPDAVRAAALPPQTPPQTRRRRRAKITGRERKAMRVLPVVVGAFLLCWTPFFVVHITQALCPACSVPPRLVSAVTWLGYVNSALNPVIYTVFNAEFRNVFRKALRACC

[26] = target: 5-hydroxytryptamine receptor 7 (Homo sapiens, UniProt P34969); assay: Binding affinity to human recombinant 5HT7 receptor
Chain of 5-hydroxytryptamine receptor 7 (P34969 whole entry): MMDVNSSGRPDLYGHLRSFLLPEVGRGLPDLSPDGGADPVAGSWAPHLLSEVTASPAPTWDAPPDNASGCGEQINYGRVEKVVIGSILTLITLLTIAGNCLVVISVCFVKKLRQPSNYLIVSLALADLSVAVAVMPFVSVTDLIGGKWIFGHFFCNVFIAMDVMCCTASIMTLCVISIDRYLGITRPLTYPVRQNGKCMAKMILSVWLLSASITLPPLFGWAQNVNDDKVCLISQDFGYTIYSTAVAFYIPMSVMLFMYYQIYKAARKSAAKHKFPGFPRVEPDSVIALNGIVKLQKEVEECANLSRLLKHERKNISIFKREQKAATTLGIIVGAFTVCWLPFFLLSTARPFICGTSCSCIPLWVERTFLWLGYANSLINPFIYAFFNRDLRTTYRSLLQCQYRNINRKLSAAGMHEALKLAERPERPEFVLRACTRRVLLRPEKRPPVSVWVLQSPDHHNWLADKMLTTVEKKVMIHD

[27] = target: Beta-2 adrenergic receptor (Homo sapiens, UniProt P07550); assay: Binding affinity to human recombinant beta2 adrenergic receptor
[28] = target: Alpha-2A adrenergic receptor (Homo sapiens, UniProt P08913); assay: Binding affinity to human recombinant alpha2A adrenergic receptor
Histamine H2 receptor = Histamine H2 receptor (Homo sapiens, UniProt P25021); assay: Binding affinity to human recombinant H2 receptor
Chain of Histamine H2 receptor (P25021 whole entry): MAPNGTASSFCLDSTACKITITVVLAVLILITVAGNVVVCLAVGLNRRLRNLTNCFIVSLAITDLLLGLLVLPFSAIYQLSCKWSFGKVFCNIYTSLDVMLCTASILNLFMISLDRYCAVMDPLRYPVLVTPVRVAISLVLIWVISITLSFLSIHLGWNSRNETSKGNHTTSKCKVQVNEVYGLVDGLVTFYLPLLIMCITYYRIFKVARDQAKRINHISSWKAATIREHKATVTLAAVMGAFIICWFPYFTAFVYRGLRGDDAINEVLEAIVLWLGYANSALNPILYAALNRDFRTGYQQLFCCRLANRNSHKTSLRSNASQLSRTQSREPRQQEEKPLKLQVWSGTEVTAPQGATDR

D(1B) dopamine receptor = D(1B) dopamine receptor (Homo sapiens, UniProt P21918); assay: Binding affinity to human recombinant Dopamine D5 receptor
[29] = target: Histamine receptor H3 (Macaca mulatta) (UniProt Q865E1); assay: Induction of histamine H3 receptor-mediated drug uptake in rhesus monkey brain by PET imaging
Chain of Histamine receptor H3 (Macaca mulatta) (Q865E1 as listed by the source): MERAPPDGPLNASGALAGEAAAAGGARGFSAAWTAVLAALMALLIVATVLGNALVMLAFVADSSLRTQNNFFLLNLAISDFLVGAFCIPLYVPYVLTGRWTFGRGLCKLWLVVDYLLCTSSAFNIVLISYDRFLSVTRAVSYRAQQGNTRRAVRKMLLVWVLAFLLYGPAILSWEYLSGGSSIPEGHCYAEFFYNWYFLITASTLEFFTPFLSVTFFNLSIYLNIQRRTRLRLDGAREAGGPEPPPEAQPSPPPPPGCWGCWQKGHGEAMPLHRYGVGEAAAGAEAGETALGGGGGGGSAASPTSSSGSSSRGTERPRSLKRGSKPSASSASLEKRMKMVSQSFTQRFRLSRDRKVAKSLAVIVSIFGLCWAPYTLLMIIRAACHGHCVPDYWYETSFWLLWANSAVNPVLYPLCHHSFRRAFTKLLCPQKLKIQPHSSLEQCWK
In short: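 Male rhesus monkeys (7.3 ± 0.8 kg; n = 4 baseline), ketamine 10 mg/kg i.m. then 1.5% isoflurane in O2. […] [18F]ligand given i.v. Focus 220 microPET, 180 min (one scan 120 min), 45 frames 30 s–5 min, scatter/attenuation corrected, decay-corrected; template-normalized regions; uptake as SUV.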

Histamine H3 receptor = Histamine H3 receptor (Homo sapiens, UniProt Q9Y5N1); assay: Binding affinity to human recombinant H3 receptor expressed in HEK293T cells; format: cell-based, HEK-293T

SMILES | Ki [1] [µM] | Ki (Histamine H1 receptor) [µM] | Ki [2] [µM] | Ki [3] [µM] | Ki [4] [µM] | Ki (Histamine H4 receptor) [µM] | Ki [5] [µM] | Ki [6] [µM] | Ki [7] [µM] | Ki [8] [µM] | Ki [9] [µM] | Ki [10] [µM] | Ki [11] [µM] | Ki [12] [µM] | Ki [13] [µM] | Ki [14] [µM] | Ki [15] [µM] | Ki [16] [µM] | Ki [17] [µM] | Ki [18] [µM] | also measured
C[C@@H]1CCCN1CCc1cc2cc(C(=O)c3ccc(F)cc3)ccc2o1 | 6.38 | 5.44 | > 10 | > 10 | > 10 | > 10 | 0.437 | 2.72 | 3.15 | > 10 | > 10 | > 10 | > 10 | 0.351 | 0.204 | > 10 | > 10 | > 10 | > 10 | 3.27 | Ki (D(2) dopamine receptor): > 10 µM; Ki [19]: 0.432 µM; Ki [20]: 0.462 µM; Ki (D(3) dopamine receptor): > 10 µM; Ki [21]: > 10 µM; Ki (D(1A) dopamine receptor): > 10 µM; Ki [22]: > 10 µM; Ki [23]: > 10 µM; Ki [24]: > 10 µM; Ki [25]: > 10 µM; Ki (D(4) dopamine receptor): > 10 µM; Ki [26]: > 10 µM; Ki [27]: > 10 µM; Ki [28]: > 10 µM; Ki (Histamine H2 receptor): 1.71 µM; Ki (D(1B) dopamine receptor): > 10 µM
COc1ccc2c(c1)C(=O)O[C@]21CC[C@H](C(=O)N(C)CCN2CCCCC2)CC1 |  |  |  |  |  |  |  |  |  |  |  |  |  |  |  |  |  |  |  |  | Activity [29]: 83%
C[C@@H]1CCCN1CCc1cc2cc(C(=O)c3ccc([N+](=O)[O-])cc3)ccc2o1 | 5.24 | 7.05 | > 10 | > 10 | > 10 | > 10 | 0.336 | 1.36 | > 10 | > 10 | > 10 | > 10 | > 10 | 0.415 | 0.512 | 0.137 | > 10 | > 10 | > 10 | 0.931 | Ki (Histamine H3 receptor): 0.0004 µM; Ki (D(2) dopamine receptor): > 10 µM; Ki [19]: > 10 µM; Ki [20]: 0.681 µM; Ki (D(3) dopamine receptor): > 10 µM; Ki [21]: > 10 µM; Ki (D(1A) dopamine receptor): > 10 µM; Ki [22]: > 10 µM; Ki [23]: > 10 µM; Ki [24]: > 10 µM; Ki [25]: > 10 µM; Ki (D(4) dopamine receptor): > 10 µM; Ki [26]: > 10 µM; Ki [27]: > 10 µM; Ki [28]: > 10 µM; Ki (Histamine H2 receptor): 0.923 µM; Ki (D(1B) dopamine receptor): > 10 µM
CNC(=O)c1ccc(Oc2ccc3c(c2)CCN(C2CCC2)CC3)nc1 |  |  |  |  |  |  |  |  |  |  |  |  |  |  |  |  |  |  |  |  | Activity [29]: > 90%
